What all share (format): functional
For experiment [1], the system named is Staphylococcus aureus. Briefly: Inhibition of growth of Staphylococcus aureus (sensitive).
For the next experiment, the system named is Enterococcus faecalis. Briefly: Inhibition of growth of Streptococcus faecalis.
The test system of the next experiment is Enterobacter cloacae. Briefly: Inhibition of growth of Entero. cloacae.
A further experiment deals with Pseudomonas aeruginosa. Briefly: Inhibition of growth of Pseudomonas aeruginosa.
The test system of experiment [2] is Escherichia coli. Briefly: Inhibition of growth of Escherichia coli H560.
The test system of experiment [3] is Escherichia coli. Briefly: Inhibition of growth of Escherichia coli vogel.
Experiment [4] relates to Mus musculus. Briefly: In vivo protective dose (PD50) in mice against Escherichia coli Vogel when administered perorally. To be noted: po, read-out: PD50.
The test system of the next experiment is Streptococcus pyogenes. Briefly: Inhibition of growth of Streptococcus pyogenes.
The test system of another experiment is Klebsiella pneumoniae. Briefly: Inhibition of growth of Klebsiella pneumonia.
The test system of a further experiment is Streptococcus pneumoniae. Briefly: Inhibition of growth of Streptococcus pneumonia.
In experiment [5] the test system is Staphylococcus aureus. Briefly: Inhibition of growth of Staphylococcus aureus (resistant).
The test system of experiment [6] is Mus musculus. Briefly: In vivo protective dose (PD50) in mice against Escherichia coli Vogel when administered subcutaneously. To be noted: sc, read-out: PD50.
In another experiment the test system is Providencia rettgeri. Briefly: Inhibition of growth of Proteus rettgeri.
For experiment [7], the system named is Escherichia coli. Briefly: Minimum concentration of the drug needed to produce linear DNA at an intensity relative to oxolinic acid(at 10 ug/mL). To be noted: read-out: I50. A digest of the protocol: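 DNA gyrase from Escherichia coli H560, assayed by a previously published procedure. The end point is the lowest drug concentration giving linear DNA at an intensity matching the oxolinic acid reference at 10 μg/mL.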

≈ marks a conversion by molar mass, not a printed value. A value given as a limit tells only on which side of the number the result lay.

Turning to `CCNCC1CCN(c2c(F)cc3c(=O)c(C(=O)O)cn4c3c2OCC4C)C1` (stereo unspecified), the MIC is 0.006 µg/mL (≈ 0.0154 µM) with Staphylococcus aureus [1]; 0.05 µg/mL (≈ 0.128 µM) with Enterococcus faecalis; 0.2 µg/mL (≈ 0.514 µM) in the experiment with Enterobacter cloacae; 0.8 µg/mL (≈ 2.05 µM) with Pseudomonas aeruginosa; 0.05 µg/mL (≈ 0.128 µM) in the experiment with Escherichia coli [2]; 0.1 µg/mL (≈ 0.257 µM) against Escherichia coli [3]. Also, the MIC in the experiment on Streptococcus pyogenes amounted to 0.006 µg/mL (≈ 0.0154 µM); against Klebsiella pneumoniae it was 0.4 µg/mL (≈ 1.03 µM); in the experiment with Streptococcus pneumoniae it was 0.025 µg/mL (≈ 0.0642 µM); in the experiment with Staphylococcus aureus [5] it was 0.2 µg/mL (≈ 0.514 µM); against Providencia rettgeri, 0.4 µg/mL (≈ 1.03 µM). In addition, the ED50 was > 100 mg/kg with Mus musculus [4] and 11 mg/kg with Mus musculus [6].
As for `CC1COc2c(N3CCC(CN(C)C)C3)c(F)cc3c(=O)c(C(=O)O)cn1c23` (stereo unspecified), the MIC worked out at 0.05 µg/mL (≈ 0.128 µM) against Staphylococcus aureus [1]; 0.4 µg/mL (≈ 1.03 µM) in the experiment with Enterococcus faecalis; 0.4 µg/mL (≈ 1.03 µM) against Enterobacter cloacae; 3.1 µg/mL (≈ 7.96 µM) against Pseudomonas aeruginosa; 0.2 µg/mL (≈ 0.514 µM) against Escherichia coli [2]; 0.2 µg/mL (≈ 0.514 µM) in the experiment with Escherichia coli [3]. The MIC in the experiment with Streptococcus pyogenes was 0.05 µg/mL (≈ 0.128 µM); in the experiment with Klebsiella pneumoniae it was 0.4 µg/mL (≈ 1.03 µM); against Streptococcus pneumoniae, 0.05 µg/mL (≈ 0.128 µM); with Staphylococcus aureus [5], 0.2 µg/mL (≈ 0.514 µM); with Providencia rettgeri it was 0.8 µg/mL (≈ 2.05 µM). For the same molecule, the ED50 with Mus musculus [4] was found to be 6.2 mg/kg; in the experiment with Mus musculus [6] it was 2.6 mg/kg. In addition, the IC50 in the experiment on Escherichia coli [7] was 3 µg/mL (≈ 7.7 µM).
`CN(C)CC1CCN(c2c(F)cc3c(=O)c(C(=O)O)cn4c3c2OCC42CC2)C1` (stereo unspecified): the MIC against Staphylococcus aureus [1] turned out to be 0.2 µg/mL (≈ 0.498 µM); in the experiment with Enterococcus faecalis, 0.8 µg/mL (≈ 1.99 µM); against Enterobacter cloacae it was 0.8 µg/mL (≈ 1.99 µM); against Pseudomonas aeruginosa, 6.3 µg/mL (≈ 15.7 µM); in the experiment with Escherichia coli [2], 0.8 µg/mL (≈ 1.99 µM); in the experiment with Escherichia coli [3], 0.4 µg/mL (≈ 0.996 µM). Moreover, the MIC in the experiment with Streptococcus pyogenes is 0.4 µg/mL (≈ 0.996 µM); with Klebsiella pneumoniae, 0.8 µg/mL (≈ 1.99 µM); with Streptococcus pneumoniae, 0.4 µg/mL (≈ 0.996 µM); against Staphylococcus aureus [5], 0.8 µg/mL (≈ 1.99 µM); with Providencia rettgeri, 3.1 µg/mL (≈ 7.72 µM). Besides, the ED50 worked out at 16 mg/kg with Mus musculus [4] and 6.3 mg/kg in the experiment on Mus musculus [6]. In addition, the IC50 in the experiment with Escherichia coli [7] is 11.2 µg/mL (≈ 28 µM).
For the molecule `O=C(O)c1cn2c3c(c(N4CCNCC4)c(F)cc3c1=O)OCC21CC1`, the MIC in the experiment on Staphylococcus aureus [1] amounted to 1.6 µg/mL (≈ 4.45 µM); against Enterococcus faecalis it was 6.3 µg/mL (≈ 17.5 µM); against Enterobacter cloacae, 0.4 µg/mL (≈ 1.11 µM); with Pseudomonas aeruginosa, 0.8 µg/mL (≈ 2.23 µM); in the experiment with Escherichia coli [2], 0.4 µg/mL (≈ 1.11 µM); against Escherichia coli [3] it was 0.8 µg/mL (≈ 2.23 µM). The minimum inhibitory concentration (MIC) against Streptococcus pyogenes is 12.5 µg/mL (≈ 34.8 µM); with Klebsiella pneumoniae, 0.8 µg/mL (≈ 2.23 µM); against Streptococcus pneumoniae, 12.5 µg/mL (≈ 34.8 µM); with Staphylococcus aureus [5], 6.3 µg/mL (≈ 17.5 µM); against Providencia rettgeri it was 1.6 µg/mL (≈ 4.45 µM). In the experiment with Escherichia coli [7], the IC50 was found to be 11.2 µg/mL (≈ 31.3 µM).
Turning to `CCNCC1CCN(c2c(F)cc3c(=O)c(C(=O)O)cn4c3c2OCC42CC2)C1` (stereo unspecified), the MIC with Staphylococcus aureus [1] stood at 0.1 µg/mL (≈ 0.249 µM); against Enterococcus faecalis, 0.8 µg/mL (≈ 1.99 µM); in the experiment with Enterobacter cloacae, 0.8 µg/mL (≈ 1.99 µM); in the experiment on Pseudomonas aeruginosa, 6.3 µg/mL (≈ 15.7 µM); against Escherichia coli [2] it was 1.6 µg/mL (≈ 3.99 µM); against Escherichia coli [3], 0.8 µg/mL (≈ 1.99 µM). Also, the minimal inhibitory concentration (MIC) against Streptococcus pyogenes is 0.05 µg/mL (≈ 0.125 µM); in the experiment with Klebsiella pneumoniae it was 3.1 µg/mL (≈ 7.72 µM); against Streptococcus pneumoniae, 0.05 µg/mL (≈ 0.125 µM); against Staphylococcus aureus [5], 1.6 µg/mL (≈ 3.99 µM); in the experiment with Providencia rettgeri, 3.1 µg/mL (≈ 7.72 µM). Besides, the IC50 in the experiment on Escherichia coli [7] is 5.5 µg/mL (≈ 13.7 µM).
Consider `CC1COc2c(N3CCNCC3)c(F)cc3c(=O)c(C(=O)O)cn1c23` (stereo unspecified) [DESMETHYL-OFLOXACIN], for which the minimum inhibitory concentration (MIC) is 0.4 µg/mL (≈ 1.15 µM) in the experiment with Staphylococcus aureus [1]; 6.3 µg/mL (≈ 18.1 µM) in the experiment on Enterococcus faecalis; 0.1 µg/mL (≈ 0.288 µM) against Enterobacter cloacae; 1.6 µg/mL (≈ 4.61 µM) in the experiment on Pseudomonas aeruginosa; 0.1 µg/mL (≈ 0.288 µM) with Escherichia coli [2]; 0.2 µg/mL (≈ 0.576 µM) against Escherichia coli [3]. Also, the minimum inhibitory concentration (MIC) in the experiment on Streptococcus pyogenes is 0.4 µg/mL (≈ 1.15 µM); in the experiment on Klebsiella pneumoniae, 0.2 µg/mL (≈ 0.576 µM); against Streptococcus pneumoniae, 3.1 µg/mL (≈ 8.92 µM); in the experiment on Staphylococcus aureus [5], 3.1 µg/mL (≈ 8.92 µM); with Providencia rettgeri it was 0.4 µg/mL (≈ 1.15 µM). Moreover, the IC50 with Escherichia coli [7] amounted to 3 µg/mL (≈ 8.64 µM).
As to `CC1COc2c(N3CCN(C)CC3)c(F)cc3c(=O)c(C(=O)O)cn1c23` (stereo unspecified) [OFLOXACIN], the MIC in the experiment with Staphylococcus aureus [1] is 0.1 µg/mL (≈ 0.277 µM); against Enterococcus faecalis, 0.8 µg/mL (≈ 2.21 µM); in the experiment with Enterobacter cloacae, 0.1 µg/mL (≈ 0.277 µM); against Pseudomonas aeruginosa, 0.4 µg/mL (≈ 1.11 µM); against Escherichia coli [2], 0.05 µg/mL (≈ 0.138 µM); against Escherichia coli [3], 0.1 µg/mL (≈ 0.277 µM). The MIC in the experiment on Streptococcus pyogenes was found to be 0.8 µg/mL (≈ 2.21 µM); against Klebsiella pneumoniae, 0.1 µg/mL (≈ 0.277 µM); against Streptococcus pneumoniae it was 0.8 µg/mL (≈ 2.21 µM); in the experiment on Staphylococcus aureus [5], 0.4 µg/mL (≈ 1.11 µM); against Providencia rettgeri, 0.2 µg/mL (≈ 0.553 µM). For the same molecule, the ED50 in the experiment with Mus musculus [4] came to 2 mg/kg; in the experiment on Mus musculus [6] it was 0.8 mg/kg. For the same molecule, the IC50 in the experiment with Escherichia coli [7] is 2.25 µg/mL (≈ 6.23 µM).
